Measured values from paper PMC3105124 (Brain research, 2011).
Read-outs that look alike come from different tables or passages of the source. Marks after values point to notes of the source that are not given here.

Assays:
[1] = system: L5/L6 spinal nerve ligated male Sprague Dawley rats; assay: Thermal hypersensitivity; type: in vivo, rat; settings: for AUC, paw withdrawal latency (thermal): vehicle AUC=55.52 ± 2.74; for effect on thermal hyperalgesia compared to vehicle or post injury baseline: morphine (10 mg), all time-points and total AUC
[2] = system: L5/L6 spinal nerve ligated male Sprague Dawley rats; assay: Mechanical hypersensitivity; type: in vivo, rat; settings: for AUC, paw withdrawal threshold (mechanical): vehicle AUC=22.07 ± 3.02
[3] = system: male Sprague Dawley rats; type: in vivo, rat
Procedure, shortened: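 CCK-8sulf (30 ng/0.5 μL, in water) went into the RVM 10 min before. Naloxone (10 mg/kg sc, saline) was given 20 min before. Radiant heat to the plantar hind paw gave withdrawal latency, compared with baseline.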

[4] = molecular target: CCK-2 receptor; settings: read-out: Ki at the CCK-2 receptor; ref Agnes et al., 2008; cited from earlier work
[5] = molecular target: μ opioid receptor; settings: read-out: Ki at the μ opioid receptor; ref Agnes et al., 2008; cited from earlier work
[6] = molecular target: CCK-1 receptor; settings: read-out: Ki at the CCK-1 receptor; ref Agnes et al., 2008; cited from earlier work
[7] = system: L5/L6 spinal nerve ligated male Sprague Dawley rats; type: in vivo, rat
[8] = molecular target: rat μ opioid receptor (MOR) (Rattus norvegicus, UniProt P33535); settings: ref Agnes et al., 2008, cited from earlier work
Sequence of rat μ opioid receptor (MOR) (P33535 whole entry): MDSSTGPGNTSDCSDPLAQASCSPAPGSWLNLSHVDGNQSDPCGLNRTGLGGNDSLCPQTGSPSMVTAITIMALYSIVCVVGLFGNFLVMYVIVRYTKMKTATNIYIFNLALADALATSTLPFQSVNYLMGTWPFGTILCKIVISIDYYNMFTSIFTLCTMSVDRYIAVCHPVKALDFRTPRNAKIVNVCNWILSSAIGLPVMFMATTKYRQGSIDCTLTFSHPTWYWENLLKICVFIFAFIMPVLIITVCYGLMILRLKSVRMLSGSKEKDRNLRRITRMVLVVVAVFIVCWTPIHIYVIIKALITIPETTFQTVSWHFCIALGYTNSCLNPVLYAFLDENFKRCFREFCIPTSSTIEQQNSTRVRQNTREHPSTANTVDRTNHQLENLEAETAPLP

[9] = molecular target: human δ opioid receptor (hDOR) (Homo sapiens, UniProt P41143); settings: ref Agnes et al., 2008, cited from earlier work
Sequence of human δ opioid receptor (hDOR) (P41143 whole entry): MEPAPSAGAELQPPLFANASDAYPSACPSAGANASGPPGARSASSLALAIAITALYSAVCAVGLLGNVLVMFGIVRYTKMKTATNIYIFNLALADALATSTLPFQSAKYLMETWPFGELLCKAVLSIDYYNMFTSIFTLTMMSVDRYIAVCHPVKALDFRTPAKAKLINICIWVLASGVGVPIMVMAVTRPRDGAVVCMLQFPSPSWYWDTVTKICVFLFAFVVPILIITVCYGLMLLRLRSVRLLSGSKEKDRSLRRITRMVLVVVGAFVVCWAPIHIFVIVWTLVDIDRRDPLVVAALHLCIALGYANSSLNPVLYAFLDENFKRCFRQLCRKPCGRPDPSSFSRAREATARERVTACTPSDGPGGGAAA

[10] = system: male Sprague Dawley rats; assay: Rotarod test for motor impairment or sedation, intrathecal; type: in vivo, rat; settings: 180 s cutoff
[11] = system: sham-operated male Sprague Dawley rats; assay: Thermal paw withdrawal latency in sham-operated animals, intrathecal; type: in vivo, rat; settings: 45 min time point
Procedure, shortened: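 Sham rats had the L5/L6 nerves exposed without ligation, then 5–7 days recovery. An intrathecal catheter ending at the lumbar cord was placed under ketamine/xylazine, with 5–7 days recovery. Test compound in 33% EtOH/water was injected in 5 μL with a 9 μL saline flush. Radiant heat was focused on the ipsilateral hind paw, and latencies were read blinded every 15 min for 60 min. In crossovers, vehicle rats were redosed ≥5 h later.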

[12] = molecular target: δ opioid receptor; settings: read-out: Ki at the δ opioid receptor; ref Agnes et al., 2008; cited from earlier work
[13] = system: mu opioid receptor; settings: ref Agnes et al., 2008; Hruby et al., 2003; cited from earlier work
[14] = system: delta opioid receptor; settings: ref Agnes et al., 2008; Hruby et al., 2003; cited from earlier work
[15] = 30 μg/5μL intrathecal (gabapentin 30 μg)

NCC1(CC(=O)O)CCCCC1 [gabapentin, reference compound]
AUC, paw withdrawal latency (thermal) ([1]; gabapentin (30 mg) intrathecal): 104.72 ± 11.01 | effect on thermal hyperalgesia compared to vehicle or post injury baseline ([1]; gabapentin (30 mg) intrathecal): significant efficacy | AUC, paw withdrawal threshold (mechanical) [2, 15]: 25.97 ± 6.68

CN1CC[C@]23c4c5ccc(O)c4O[C@H]2[C@@H](O)C=C[C@H]3[C@H]1C5 [morphine, reference compound]
Paw Withdrawal Latency (Sec ± SEM) ([3]; RVM 60 ng/0.5μl with pretreatment (−20min) of naloxone (subcutaneous; 10mg/kg)): 18.70** Sec | effect on thermal hyperalgesia compared to vehicle or post injury baseline ([1]; gabapentin (30 mg) intrathecal): significant efficacy

H-Tyr^1-DNle^2-Gly^3-Trp^4-Nle^5-Asp^6-Phe^7-NH2 [RSA 504]
Ki [4]: 16 nM | Paw Withdrawal Latency (Sec ± SEM) ([3]; RVM 60 ng/0.5μl with pre-administration (−10min) of CCK-8sulf (RVM; 30 ng/0.5 μL)): 22.35^† Sec | effect on CCK-8 induced thermal hypersensitivity ([3]; RVM administration, effect not significantly attenuated by naloxone): reversed the CCK-8 hypersensitivity | Ki [5]: 27 nM | Ki [6]: 11.2 nM | antinociceptive tolerance (day 7 A50 compared to day one) ([7]; intrathecal administration over 7 days): not significantly different | A50, reconstructed antihyperalgesic dose response curve, day 7 ([7]; intrathecal, 30 min, day 7 after 30 μg/5μL/day for 6 days (14 days after SNL)): 6.45 μg/5μL | A50, antihyperalgesic dose response curve, day one ([7]; intrathecal, 30 min, treatment day 1 (7 days after SNL)): 5.89 μg/5μL | attenuation of thermal hyperalgesia compared to vehicle ([1]; 1 μg/5μL intrathecal): did not produce a significant effect | attenuation of thermal hyperalgesia compared to vehicle and post-injury baseline ([1]; 10 μg/5μL and 30 μg/5μL intrathecal, 30 min time point): significantly attenuated | AUC, paw withdrawal latency (thermal) ([1]; 10 μg/5μL intrathecal): 83.61 ± 6.40 | AUC, paw withdrawal latency (thermal) ([1]; 30 μg/5μL intrathecal): 111.10 ± 7.97 | A50, antihyperalgesic dose response curve ([1]; intrathecal, peak effect 30 min, day 7 after SNL): 6.09 μg/5μL | EC50 ([8]; read-out: EC50 in GTP-γ-S binding assay at MOR): 0.47 nM | Emax in GTP-γ-S binding assay at MOR [8]: 110 nM | EC50 ([9]; read-out: EC50 in GTP-γ-S binding assay at hDOR): 5.5 nM | Emax in GTP-γ-S binding assay at hDOR [9]: 81 nM | motor impairment or sedation on the rotarod [10]: did not result in motor impairment | paw withdrawal latencies in sham animals [11]: significantly increased | Ki [12]: 23 nM | in vitro activity in GPI for mu opioid receptor activity [13]: 210 nM | attenuation of mechanical hypersensitivity compared to vehicle ([2]; 3 μg/5μL intrathecal): No significance | attenuation of mechanical hypersensitivity compared to post-injury baseline ([2]; 3 μg/5μL intrathecal, 15, 30 and 45 min post administration): Significant attenuation | AUC, paw withdrawal threshold (mechanical) ([2]; 3 μg/5μL intrathecal): 32.53 ± 4.39 | attenuation of mechanical hypersensitivity compared to vehicle ([2]; 10 μg/5μL and 30 μg/5μL intrathecal (RSA 504: 30 min; RSA 601: all time points)): significant attenuation | AUC, paw withdrawal threshold (mechanical) ([2]; 10 μg/5μL intrathecal (morphine 10 μg)): 39.38 ± 3.17 | AUC, paw withdrawal threshold (mechanical) [2, 15]: 44.80 ± 4.93 | A50, antiallodynic dose response curve ([2]; intrathecal, peak effect 30 min, day 7 after SNL, von Frey): 4.67 μg/5μL | in vitro activity in the MVD for delta opioid receptor activity [14]: 23 nM
